Here are results for twelve compounds from ChEMBL document CHEMBL3272318, “Antimalarials. 8. Synthesis of amino ethers as candidate antimalarials” (J Med Chem, 1976).

Calls of active or inactive are those of the source. No cut-off for these calls is given here.

The test system of one data set is Plasmodium berghei. The data set is described as follows: Antimalarial activity against blood schizont stage of Plasmodium berghei infected in mouse at 640 mg/kg. In kind it is functional, organism-based. Also noted: dose 640 mg/kg.
The test system of a further data set is Plasmodium gallinaceum. The data set can be described thus: Antimalarial activity against sporozoite stage of Plasmodium gallinaceum infected in chick at 480 mg/kg. It counts as functional, organism-based. Also noted: dose 480 mg/kg. The gist of the method: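 Prophylactic screen run at the Rane Laboratory (University of Miami) in chicks infected with Plasmodium gallinaceum. Compounds were tested at doses up to 480 mg/kg.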

The species named for the next data set is Mus musculus. The data set is described as follows: Toxicity in mouse infected with blood schizont stage of Plasmodium berghei. To be noted: in vivo. It counts as organism-based.

Consider `CC(C)(Br)C(=O)c1ccc(Cl)cc1`, for which the result in the data set with Plasmodium berghei and in the data set with Plasmodium gallinaceum was inactive. For the same compound, in the data set filed under Mus musculus, the Activity entry is listed as “Toxic”.
On to `CCC(CC1CCNCC1)(OC)c1ccc(Cl)cc1` (stereo unspecified), for which the result in the data set with Plasmodium berghei and in the data set on Plasmodium gallinaceum was inactive. Further, the Activity entry in the data set listed under Mus musculus is “Toxic”.
Turning to `CCOC(c1ccc(Cl)cc1)C(C)C1CCNCC1.O=C(O)CCC(=O)O` (stereo unspecified), the outcome in the data set on Plasmodium berghei and in the data set with Plasmodium gallinaceum was inactive. Moreover, the Activity result in the data set listed under Mus musculus is “Toxic”.
Consider `CN1CCC(C2(C)OC2c2ccc(Cl)cc2)CC1.Cc1ccc(S(=O)(=O)O)cc1` (stereo unspecified), for which the result in the data set on Plasmodium berghei and in the data set on Plasmodium gallinaceum was inactive. Further, the Activity result in the data set listed under Mus musculus is on record as “Toxic”.
As to `CCOC(C)(Cc1ccc(Cl)cc1)C1CCNCC1.Cl` (stereo unspecified), the outcome in the data set on Plasmodium berghei and in the data set with Plasmodium gallinaceum was inactive. Further, in the data set filed under Mus musculus, the Activity result is on record as “Toxic”.
For `COC(c1ccc(Cl)cc1)C(C)C1CCNCC1.Cl` (stereo unspecified), the result in the data set with Plasmodium berghei and with Plasmodium gallinaceum was inactive. For the same compound, the Activity entry in the data set filed under Mus musculus is “Toxic”.
Regarding `CCC(CC1CCCNC1)(OC)c1ccc(Cl)cc1` (stereo unspecified), the outcome in the data set with Plasmodium berghei and in the data set with Plasmodium gallinaceum was inactive. In the data set listed under Mus musculus, the Activity entry is on record as “Toxic”.
In the case of `CCC(Cc1ccc(Cl)cc1)(OC)C1CCCNC1.O=C(O)CCC(=O)O` (stereo unspecified), the outcome in the data set with Plasmodium berghei and in the data set on Plasmodium gallinaceum was inactive. The Activity result in the data set listed under Mus musculus is on record as “Toxic”.
Take `CCOC(C)(CC1CCNCC1)c1ccc(Cl)cc1` (stereo unspecified): the result in the data set on Plasmodium berghei and with Plasmodium gallinaceum was inactive. Further, in the data set listed under Mus musculus, the Activity result is “Toxic”.
In the case of `CC1(C2CCN(C(=O)O)CC2)OC1c1ccc(Cl)cc1` (stereo unspecified), the outcome in the data set with Plasmodium berghei and with Plasmodium gallinaceum was inactive. The Activity entry in the data set filed under Mus musculus was “Toxic”.
As to `COC(CC1CCNCC1)c1ccc(Cl)cc1.Cl` (stereo unspecified), the outcome in the data set on Plasmodium berghei and with Plasmodium gallinaceum was inactive. Also, the Activity result in the data set listed under Mus musculus is “Toxic”.
As to `CC(C)(Br)C(=O)c1ccc(-c2ccc(Cl)cc2)cc1`, the outcome in the data set with Plasmodium berghei and in the data set on Plasmodium gallinaceum was inactive. For the same compound, the Activity entry in the data set listed under Mus musculus is “Toxic”.
